Test results taken from ChEMBL document CHEMBL3351225, “Design, synthesis, and structure-activity and structure-pharmacokinetic relationship studies of novel [6,6,5] tricyclic fused oxazolidinones leading to the discovery of a potent, selective, and orally bioavailable FXa inhibitor” (J Med Chem, 2014).

Key:
[1] = Elimination half life in Sprague-Dawley rat at 4.5 mg/kg, iv; type: ADME, organism-based; design: dose 4.5 mg/kg, route intravenous; details: in vivo, read-out: beta t1/2 (converted)
Summary of the method: (§1)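 Male Sprague-Dawley rats, 200−220 g, four per group. Vehicle was 5% DMSO + 5% Tween-80 in 90% saline. The reference drug was given in 10% DMSO + 10% Tween-80 + 80% PEG400 (40% solution in saline). Serial retrobulbar vein samples were quantified by LC-MS. Parameters came from noncompartmental analysis of mean plasma concentrations.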

[2] = biological target: Coagulation factor X (Homo sapiens, UniProt P00742); experiment: Inhibition of human factor 10a using N-Z-D-Arg-Gly-Arg-pNA, S-2765 chromogenic substrate
Sequence of Coagulation factor X (P00742 41-179 limits assumed): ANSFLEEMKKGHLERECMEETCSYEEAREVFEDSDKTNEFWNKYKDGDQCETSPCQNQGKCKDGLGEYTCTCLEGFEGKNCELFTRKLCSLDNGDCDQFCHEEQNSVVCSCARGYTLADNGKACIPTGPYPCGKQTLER
Sequence of Coagulation factor X (P00742 235-488 limits assumed): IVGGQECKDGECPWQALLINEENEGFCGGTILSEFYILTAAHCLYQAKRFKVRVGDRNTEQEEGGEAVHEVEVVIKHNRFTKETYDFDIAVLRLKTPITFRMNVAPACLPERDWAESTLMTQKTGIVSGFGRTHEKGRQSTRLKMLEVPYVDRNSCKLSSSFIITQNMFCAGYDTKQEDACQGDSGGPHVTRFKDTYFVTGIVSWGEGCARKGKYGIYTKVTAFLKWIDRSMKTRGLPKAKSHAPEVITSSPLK

[3] = Volume of distribution at steady state in Sprague-Dawley rat at 4.5 mg/kg, iv; type: ADME, organism-based; design: dose 4.5 mg/kg, route intravenous; details: in vivo, read-out: Vdss; summary of the method: as §1
[4] = AUC (0 to infinity) in Sprague-Dawley rat at 9 mg/kg, po; type: ADME, organism-based; design: time infinity, dose 9 mg/kg, route oral; details: plasma; summary of the method: as §1
[5] = tested on: Plasma; experiment: Anticoagulant activity in citrated rabbit plasma assessed as activated partial thromboplastin time preincubated for 10 mins at 37 degC by coagulometry; type: functional, Oryctolagus cuniculus
Summary of the method: (§2)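 Test compound or DMSO added to citrated rabbit plasma (3.8% sodium citrate, 10:90 v/v) and preincubated 10 min at 37 °C. PT and aPTT clotting times measured on a coagulometer with commercial kits. Activity expressed as the concentration needed to double plasma clotting time (CT2, μM).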

[6] = Tmax in Sprague-Dawley rat at 9 mg/kg, po; type: ADME, organism-based; design: dose 9 mg/kg, route oral; details: in vivo; summary of the method: as §1
[7] = Oral bioavailability in Sprague-Dawley rat at 9 mg/kg; type: ADME, organism-based; details: in vivo; summary of the method: as §1
[8] = AUC (0 to infinity) in Sprague-Dawley rat at 4.5 mg/kg, iv; type: ADME, organism-based; design: time infinity, dose 4.5 mg/kg, route intravenous; details: plasma; summary of the method: as §1
[9] = Elimination half life in Sprague-Dawley rat at 9 mg/kg, po; type: ADME, organism-based; design: dose 9 mg/kg, route oral; details: in vivo, read-out: beta t1/2 (converted); summary of the method: as §1
[10] = Cmax in Sprague-Dawley rat at 9 mg/kg, po; type: ADME, organism-based; design: dose 9 mg/kg, route oral; details: in vivo; summary of the method: as §1
[11] = tested on: Plasma; experiment: Anticoagulant activity in citrated rabbit plasma assessed as drug concentration required to double plasma clotting time preincubated for 10 mins at 37 degC by coagulometry; type: functional, Oryctolagus cuniculus; summary of the method: as §2
[12] = Plasma clearance in Sprague-Dawley rat at 4.5 mg/kg, iv; type: ADME, organism-based; design: dose 4.5 mg/kg, route intravenous; summary of the method: as §1
[13] = Cmax in Beagle dog at 1 mg/kg, po; type: ADME, organism-based, Canis lupus familiaris; design: dose 1 mg/kg, route oral; details: in vivo
Summary of the method: (§3)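 Male dogs, three per group. Dosed orally at 1 mg/kg or by intravenous infusion at 0.5 mg/kg. Vehicle was 5% DMSO + 5% Tween-80 in 90% saline, or 10% DMSO + 10% Tween-80 + 80% PEG400 for the reference drug. Foreleg blood samples were quantified by LC-MS. Parameters came from noncompartmental analysis of mean plasma concentrations.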

[14] = AUC (0 to infinity) in Sprague-Dawley rat at 3 mg/kg, po; type: ADME, organism-based; design: time infinity, dose 3 mg/kg, route oral; details: plasma
[15] = Plasma clearance in Beagle dog at 0.5 mg/kg, iv; type: ADME, organism-based, Canis lupus familiaris; design: dose 0.5 mg/kg, route intravenous; summary of the method: as §3
[16] = AUC (0 to infinity) in Beagle dog at 1 mg/kg, po; type: ADME, organism-based, Canis lupus familiaris; design: time infinity, dose 1 mg/kg, route oral; details: plasma; summary of the method: as §3
[17] = Oral bioavailability in Beagle dog at 1 mg/kg; type: ADME, organism-based, Canis lupus familiaris; details: in vivo; summary of the method: as §3
[18] = Tmax in Beagle dog at 1 mg/kg, po; type: ADME, organism-based, Canis lupus familiaris; design: dose 1 mg/kg, route oral; details: in vivo; summary of the method: as §3
[19] = Oral bioavailability in Sprague-Dawley rat at 3 mg/kg; type: ADME, organism-based; details: in vivo
[20] = AUC (0 to infinity) in Beagle dog at 0.5 mg/kg, iv; type: ADME, organism-based, Canis lupus familiaris; design: time infinity, dose 0.5 mg/kg, route intravenous; details: plasma; summary of the method: as §3
[21] = Plasma clearance in Sprague-Dawley rat at 3 mg/kg, iv; type: ADME, organism-based; design: dose 3 mg/kg, route intravenous; summary of the method: as §1
[22] = Tmax in Sprague-Dawley rat at 3 mg/kg, po; type: ADME, organism-based; design: dose 3 mg/kg, route oral; details: in vivo
[23] = Volume of distribution at steady state in Sprague-Dawley rat at 3 mg/kg, iv; type: ADME, organism-based; design: dose 3 mg/kg, route intravenous; details: in vivo, read-out: Vdss; summary of the method: as §1
[24] = Elimination half life in Sprague-Dawley rat at 3 mg/kg, iv; type: ADME, organism-based; design: dose 3 mg/kg, route intravenous; details: in vivo, read-out: beta t1/2 (converted); summary of the method: as §1
[25] = AUC (0 to infinity) in Sprague-Dawley rat at 3 mg/kg, iv; type: ADME, organism-based; design: time infinity, dose 3 mg/kg, route intravenous; details: plasma; summary of the method: as §1
[26] = Cmax in Sprague-Dawley rat at 3 mg/kg, po; type: ADME, organism-based; design: dose 3 mg/kg, route oral; details: in vivo
[27] = tested on: Rattus norvegicus; experiment: Antithrombotic activity in rat model of arteriovenous shunt-induced thrombosis assessed as reduction in thrombus formation dosed orally 60 mins before shunt opening; details: po
[28] = Elimination half life in Beagle dog at 1 mg/kg, po; type: ADME, organism-based, Canis lupus familiaris; design: dose 1 mg/kg, route oral; details: in vivo; summary of the method: as §3
[29] = Volume of distribution at steady state in Beagle dog at 0.5 mg/kg, iv; type: ADME, organism-based, Canis lupus familiaris; design: dose 0.5 mg/kg, route intravenous; details: in vivo, read-out: Vdss; summary of the method: as §3
[30] = Elimination half life in Sprague-Dawley rat at 3 mg/kg, po; type: ADME, organism-based; design: dose 3 mg/kg, route oral; details: in vivo, read-out: beta t1/2 (converted)
[31] = tested on: Rattus norvegicus; experiment: Induction of tail bleeding in rat assessed as prolongation of bleeding time dosed orally 60 mins before surgery; type: organism-based; details: in vivo, po, 1 h
Summary of the method: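 Anesthetized rats were dosed orally with compound suspended in 0.5% CMC-Na, or vehicle, 60 min before the tail was transected 4 mm from the tip. The tail was immersed vertically in saline at 37 °C. Bleeding time was taken as the point when flow ceased for >30 s, with a 30 min maximum.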

[32] = Elimination half life in Beagle dog at 0.5 mg/kg, iv; type: ADME, organism-based, Canis lupus familiaris; design: dose 0.5 mg/kg, route intravenous; details: in vivo; summary of the method: as §3
[33] = tested on: Rattus norvegicus; experiment: Antithrombotic activity in rat model of FeCl3-induced venous thrombosis assessed as reduction in thrombus formation dosed orally 60 mins before thrombus formation; details: po
[34] = Tmax in Sprague-Dawley rat at 10 mg/kg, po; type: ADME, organism-based; design: dose 10 mg/kg, route oral; details: in vivo; summary of the method: as §1
[35] = biological target: Coagulation factor IX (Homo sapiens, UniProt P00740); experiment: Inhibition of human factor 9a using CH3SO2-(D)CHG Gly-Arg-pNA, Biophen-CS51 chromogenic substrate
Sequence of Coagulation factor IX (P00740 47-191 limits assumed): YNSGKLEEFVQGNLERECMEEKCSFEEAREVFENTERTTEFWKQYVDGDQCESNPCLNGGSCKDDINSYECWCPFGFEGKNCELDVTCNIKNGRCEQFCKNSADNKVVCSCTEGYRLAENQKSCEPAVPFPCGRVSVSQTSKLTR
Sequence of Coagulation factor IX (P00740 227-461 limits assumed): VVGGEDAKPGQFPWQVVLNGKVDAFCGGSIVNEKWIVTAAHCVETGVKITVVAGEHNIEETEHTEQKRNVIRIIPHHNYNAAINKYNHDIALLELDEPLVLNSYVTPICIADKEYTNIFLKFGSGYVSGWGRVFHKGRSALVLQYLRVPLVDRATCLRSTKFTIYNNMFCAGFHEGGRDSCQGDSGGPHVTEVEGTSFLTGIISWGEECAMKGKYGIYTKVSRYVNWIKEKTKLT

[36] = biological target: Coagulation factor XI (Homo sapiens, UniProt P03951); experiment: Inhibition of human factor 11a using S-2366 chromogenic substrate
Sequence of Coagulation factor XI (P03951 19-387 limits assumed): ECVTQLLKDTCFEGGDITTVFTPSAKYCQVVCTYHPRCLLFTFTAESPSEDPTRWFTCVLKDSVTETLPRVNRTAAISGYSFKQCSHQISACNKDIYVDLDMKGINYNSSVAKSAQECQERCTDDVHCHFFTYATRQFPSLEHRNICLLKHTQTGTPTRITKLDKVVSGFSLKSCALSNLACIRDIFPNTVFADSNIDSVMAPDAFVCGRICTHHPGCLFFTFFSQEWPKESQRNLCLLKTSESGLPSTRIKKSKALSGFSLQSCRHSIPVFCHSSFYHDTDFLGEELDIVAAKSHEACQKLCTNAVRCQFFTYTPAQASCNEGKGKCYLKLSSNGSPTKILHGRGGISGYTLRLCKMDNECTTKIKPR
Sequence of Coagulation factor XI (P03951 388-625 limits assumed): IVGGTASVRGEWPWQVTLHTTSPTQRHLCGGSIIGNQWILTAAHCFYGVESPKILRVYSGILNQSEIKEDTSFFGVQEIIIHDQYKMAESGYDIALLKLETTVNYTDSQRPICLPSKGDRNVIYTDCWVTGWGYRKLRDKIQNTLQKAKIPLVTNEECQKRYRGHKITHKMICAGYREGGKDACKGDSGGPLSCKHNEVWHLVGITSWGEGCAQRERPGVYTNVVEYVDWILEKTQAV
Summary of the method: (§4)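 Human enzyme and inhibitor were premixed and preincubated, then the chromogenic substrate was added. Substrate levels: 300 μM S-2765 (FXa, trypsin); 200 μM S-2366 (FIIa); 2 mM S-2366 (FVIIa, FXIa). pNA release was monitored continuously at 405 nm for 20 min at 37 °C. IC50 was obtained by nonlinear regression.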

[37] = Oral bioavailability in Sprague-Dawley rat at 10 mg/kg; type: ADME, organism-based; details: in vivo; summary of the method: as §1
[38] = Elimination half life in Sprague-Dawley rat at 10 mg/kg, po; type: ADME, organism-based; design: dose 10 mg/kg, route oral; details: in vivo, read-out: beta t1/2 (converted); summary of the method: as §1
[39] = biological target: Trypsin (Homo sapiens, UniProt P07477+P07478+P35030); experiment: Inhibition of human trypsin using N-Z-D-Arg-Gly-Arg-pNA, S-2765 chromogenic substrate; type: protein assay; summary of the method: as §4
[40] = biological target: Prothrombin (Homo sapiens, UniProt P00734); experiment: Inhibition of human factor 2a using L-pyro-Glu-Pro-ArgpNA, S-2366 chromogenic substrate; summary of the method: as §4
[41] = biological target: T1, Coagulation factor VII (Homo sapiens, UniProt P08709); experiment: Inhibition of human factor 7a using S-2366 chromogenic substrate; summary of the method: as §4
T1 sequence (P08709 whole entry): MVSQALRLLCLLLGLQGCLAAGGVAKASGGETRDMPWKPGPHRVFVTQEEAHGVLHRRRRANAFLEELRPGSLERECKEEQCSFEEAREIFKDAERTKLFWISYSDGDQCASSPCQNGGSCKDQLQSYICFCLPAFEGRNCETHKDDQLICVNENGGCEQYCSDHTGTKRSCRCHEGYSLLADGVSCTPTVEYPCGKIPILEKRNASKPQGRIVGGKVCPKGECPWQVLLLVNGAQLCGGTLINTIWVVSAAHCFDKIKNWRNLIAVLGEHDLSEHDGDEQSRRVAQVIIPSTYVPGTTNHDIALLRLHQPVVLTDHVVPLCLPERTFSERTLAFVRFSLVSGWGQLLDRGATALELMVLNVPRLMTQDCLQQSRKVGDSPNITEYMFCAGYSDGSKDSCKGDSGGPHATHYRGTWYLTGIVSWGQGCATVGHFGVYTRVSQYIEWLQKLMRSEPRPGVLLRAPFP

[42] = Cmax in Sprague-Dawley rat at 10 mg/kg, po; type: ADME, organism-based; design: dose 10 mg/kg, route oral; details: in vivo; summary of the method: as §1
[43] = AUC (0 to infinity) in Sprague-Dawley rat at 10 mg/kg, po; type: ADME, organism-based; design: time infinity, dose 10 mg/kg, route oral; details: plasma; summary of the method: as §1

Structure (SMILES)	IC50 [2]	AUC(0-inf) [4]	2aPTT [5]	bioavailability [7]	AUC(0-inf) [8]	Activity [11]	clearance [12]	clearance [21]	Vd [23]	half-life [24]	AUC(0-inf) [25]	Tmax [34]	IC50 [35]	IC50 [36]	bioavailability [37]	half-life [38]	IC50 [39]	IC50 [40]	IC50 [41]	Cmax [42]	other results
CS(=O)(=O)c1ccccc1-c1ccc2c(c1)OC[C@H]1[C@H](CNC(=O)c3ccc(Cl)s3)OC(=O)N21	0.0376 µM	24500 ng·h/mL	4.65 µM	27.3%	43900 ng·h/mL	5.88 µM	1.72 mL/min/kg	–	–	–	–	–	–	–	–	–	–	–	–	–	half-life [1]: 0.88 h; Vd [3]: 0.169 L/kg; Tmax [6]: 1 h; half-life [9]: 1.43 h; Cmax [10]: 6760 ng/mL
O=C(NC[C@H]1CN(c2ccc(N3CCOCC3=O)cc2)C(=O)O1)c1ccc(Cl)s1 [RIVAROXABAN]	–	–	0.32 µM	–	–	0.4 µM	–	5.05 mL/min/kg	0.19 L/kg	1.27 h	9980 ng·h/mL	–	–	–	–	–	–	–	–	–	Cmax [13]: 333 ng/mL; AUC(0-inf) [14]: 2260 ng·h/mL; clearance [15]: 10 mL/min/kg; AUC(0-inf) [16]: 1000 ng·h/mL; bioavailability [17]: 68%; Tmax [18]: 0.7 h; bioavailability [19]: 21.3%; AUC(0-inf) [20]: 916 ng·h/mL; Tmax [22]: 0.88 h; Cmax [26]: 850 ng/mL; ED50 [27]: 3.72 mg/kg; half-life [28]: 1.8 h; Vd [29]: 2.8 L/kg; half-life [30]: 2.9 h; Activity [31]: Dose-dependent effect; half-life [32]: 2.4 h; ED50 [33]: 4.86 mg/kg
O=C(NC[C@@H]1OC(=O)N2c3ccc(N4CCOCC4=O)cc3CC[C@@H]12)c1ccc(Cl)s1	0.00471 µM	–	0.33 µM	–	–	0.37 µM	–	2.48 mL/min/kg	0.144 L/kg	0.74 h	20400 ng·h/mL	2.3 h	> 100 µM	> 100 µM	20.4%	3.54 h	> 100 µM	> 100 µM	> 100 µM	3020 ng/mL	AUC(0-inf) [43]: 14200 ng·h/mL
O=C(NC[C@@H]1OC(=O)N2c3ccc(N4CCOCC4=O)cc3NC[C@@H]12)c1ccc(Cl)s1	0.00506 µM	–	0.43 µM	–	–	0.48 µM	–	9.22 mL/min/kg	0.199 L/kg	0.86 h	5700 ng·h/mL	0.44 h	> 100 µM	> 100 µM	6.8%	1.52 h	> 100 µM	> 100 µM	> 100 µM	565 ng/mL	AUC(0-inf) [43]: 1350 ng·h/mL
O=C(NC[C@@H]1OC(=O)N2c3ccc(N4CCCCC4=O)cc3OC[C@@H]12)c1ccc(Cl)s1	–	28500 ng·h/mL	1.63 µM	42%	33600 ng·h/mL	0.42 µM	2.28 mL/min/kg	–	–	–	–	–	–	–	–	–	–	–	–	–	–
